Screens: PubChem, The Scripps Research Institute Molecular Screening Center
PKA-R1A activ = activators of PKA-R1A holoenzyme, primary screen, biochemical, fluorescence polarization, Cy5-IP20, bovine R1A, mouse PKAc | cAMP-dependent protein kinase type I-alpha regulatory subunit (Bos taurus) + … | PKA-R1A dissociation; scaled: DMSO 0%, 113 µM cGMP 100% | activation, % at 11.4 µM | 0.083% of 340,000 active | AID 504707, 2011;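 active = percent activation above the mean of all tested compounds plus 3 SD, cut at about 19% in these data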;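 also: higher means more PKAc released from R1A so a rise in polarization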
PKA-R2B act = activators of PKA-R2B holoenzyme, primary screen, biochemical, fluorescence polarization, Cy5-IP20, human | 0.079% of 340,000 active | activation, % at 11.4 µM | cAMP-dependent protein kinase catalytic subunit beta (Homo sapiens) + cAMP-dependent … | AID 504700, 2011 | PKA-R2B holoenzyme dissociation; R2B truncated from residue 108, S112A mutant; 0% DMSO only, 100% 113 µM cGMP;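 active = activation above a cutoff set at the mean over all compounds plus 3 SD, cut at about 18% in these data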;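 also: higher means more holoenzyme dissociation and a rise in polarization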
Target sequence (P31323 whole entry, looked up, other chains not shown, the tested form may be a part): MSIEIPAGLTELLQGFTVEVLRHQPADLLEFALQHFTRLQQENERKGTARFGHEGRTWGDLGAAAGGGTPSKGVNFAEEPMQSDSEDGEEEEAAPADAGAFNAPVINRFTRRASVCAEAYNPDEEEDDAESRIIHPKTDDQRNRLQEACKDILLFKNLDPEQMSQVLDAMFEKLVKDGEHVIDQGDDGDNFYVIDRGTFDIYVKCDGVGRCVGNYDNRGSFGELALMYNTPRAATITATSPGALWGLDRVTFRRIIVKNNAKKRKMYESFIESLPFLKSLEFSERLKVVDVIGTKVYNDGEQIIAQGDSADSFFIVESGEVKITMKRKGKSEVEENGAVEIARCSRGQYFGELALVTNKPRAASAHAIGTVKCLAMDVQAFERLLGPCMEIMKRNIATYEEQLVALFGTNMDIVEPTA
VIM-2 inhibitor = VIM-2 metallo-beta-lactamase inhibitors, primary screen, biochemical, epi-absorbance readout, Pseudomonas aeruginosa enzyme | 0.89% of 290,000 active | inhibition, % at 5.6 µM | purified VIM-2, nitrocefin hydrolysis, epi-absorbance fluorescence | AID 1527, 2009;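 active = inhibition above the mean of all tested compounds plus 3 SD, cutoff set per screening run, cut at about 7.5% in these data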;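 also: red hydrolysis product quenches plate fluorescence so inhibitors raise well fluorescence; 0% = enzyme with DMSO and 100% = DMSO without enzyme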
bovine MsrA act = bovine MsrA enzyme activators, primary screen, biochemical, absorbance, HTS | purified bovine MsrA, absorbance read-out | activation, % at 10.6 µM | 0.3% of 360,000 active; in the data active = activation above about 7.5%;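 also: 0% = vehicle and 100% = reference activator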
IMP-1 inhibitor = IMP-1 metallo-beta-lactamase inhibitors, primary screen, biochemical, epi-absorbance readout, Pseudomonas aeruginosa enzyme. purified IMP-1, nitrocefin hydrolysis, epi-absorbance fluorescence. metallo-beta-lactamase IMP-1 (Pseudomonas aeruginosa). AID 1556, 2009. inhibition, % at 5.6 µM. 0.45% of 290,000 active;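 active = inhibition above the mean plus 3 SD of all compounds in the same screening run, cut at about 4.5% in these data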;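 also: 0% = IMP-1 with DMSO and 100% = DMSO wells lacking enzyme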
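Material – recombinant IMP-1 enzyme, purified · Amount – IMP-1 0.2 nM before substrate addition · Medium – HEPES buffer pH 7.1 with ZnSO4 and Brij 35 · Timing – 25 °C, 15 min preincubation, 25 min reaction · Measured by – plate fluorescence quenching by hydrolysis product, ex 480/em 530 nm · Read-out – percent enzyme inhibition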
MsrA inhibitor = bovine MsrA enzyme inhibitors, primary screen, biochemical, absorbance, HTS. Methionine sulfoxide reductase A (Bos taurus). purified bovine MsrA, absorbance read-out. inhibition, % at 15.5 µM. 0.75% of 360,000 active; in the data active = inhibition above about 4.5%;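 also: 0% = vehicle wells with enzyme and 100% = reference inhibitor wells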
MsrA act confirm = bovine MsrA activators, retest, confirmation, biochemical, absorbance, HTS; activation, % at 10.6 µM; purified bovine MsrA, absorbance read-out; shares compounds with bovine MsrA act; 12% of 1,000 active; AID 602270, 2012; in the data active = activation above about 4%;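 also: enzyme coupled to thioredoxin and thioredoxin reductase with NADPH; 0% = vehicle wells and 100% = reference activator wells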
* hit, by the source's call; . = not tested or not shown; ! = not confirmed by another sample. A selection: hits, their analogues and other compounds. The true share with any hit is near 2.1%.

SMILES	PKA-R1A activ	PKA-R2B act	VIM-2 inhibitor	bovine MsrA act	IMP-1 inhibitor	MsrA inhibitor	MsrA act confirm
NC(=O)N=Nc1c(O)[nH]c2ccc([N+](=O)[O-])cc12	8	0	1	-5	-1	3	.
Cc1c(C(=O)N/N=C/c2ccc(O)c(Br)c2)sc(N)c1C#N	-3	-9	-5	-5	-4	4	.
C[C@H](CO)N1C[C@H](C)[C@@H](CN(C)CC2CCCCC2)Oc2ccc(NC(=O)CCN3CCOCC3)cc2C1=O	-1	-11	.	-5	.	0	.
O=C(CSc1nc2ccccc2c(=O)n1-c1ccc(Cl)cc1)N/N=C/C=C/c1ccccc1[N+](=O)[O-]	1	-10	-1	8.1*	-1	0	-4
COc1ccc(C(=O)NC(=S)Nc2ccc(S(=O)(=O)Nc3cc(C)on3)cc2)cc1OC	-8	-15	-4	8.2*	-1	-1	-1
Nc1oc2ccccc2c1C(=O)Cc1ccccc1O[C@@H]1O[C@H](CO)[C@@H](O)[C@H](O)[C@H]1O	-7	-5	.	13*	.	0	2
COc1ccc(OC)c(CN2CCN(C(=O)c3cccc(S(=O)(=O)Nc4ccc(F)cc4)c3)CC2)c1	-5	-5	.	-1	.	0	.
CCN(CC)c1ccc(/C=C(\C#N)c2ccccn2)cc1	-14	-6	-2	-3	-3	.	.
COc1ccc(CCNC(=O)c2cc3c(=O)n4cccc(C)c4nc3n(Cc3ccco3)c2=N)cc1OC	-12	-13	5	-11	-5	-1	.
CC(C)[C@H](NC(=O)c1ccc([N+](=O)[O-])cc1Cl)C(=O)N1CCN(C/C=C/c2ccccc2)CC1	0	-7	.	-3	.	0	.
COc1ccccc1CC(=O)NCC1CCCO1 (stereo unspecified)	-14	-12	.	8.4*	.	0	0
COc1ccccc1NC(=O)COC(=O)c1ccc([N+](=O)[O-])s1	-3	-13	-2	33*	-2	2	18*
NC(=O)CC(NC(=O)c1ccccc1)c1ccc(N2CCC(Cc3ccccc3)CC2)c([N+](=O)[O-])c1 (stereo unspecified)	8	-9	-1	-1	-3	-1	.
C=CCn1c(N)c(C(=O)NCc2cccnc2)sc1=S	-4	5	-1	8.8*	-5	4	0
CSC1=NC(=O)/C(=C/c2ccc(SC)cc2)S1	-1	-1	0	-5	-4	0	.
Nc1cc(C2CCCC2)nn1-c1ccccc1	-6	-2	-2	9.1*	-2	-1	-4
C=CCN(C(=O)CSc1nc2ccsc2c(=O)n1Cc1ccc(C(=O)O)cc1)c1ccccc1	6	-2	.	-3	.	1	.
CN1c2ccc(Cl)cc2C(=O)NC1c1ccc([N+](=O)[O-])s1 (stereo unspecified)	-13	4	-2	-2	-4	0	.
S=c1[nH]cnc2sc(-c3ccccc3)cc12	-11	-3	-5	8.2*	-3	2	0
CCOC(=O)C1CCCN(CCCc2ccccc2)C1 (stereo unspecified)	5	-11	-1	14*!	-2	0	-1
CN(CC(=O)Nc1ccccc1Cl)C(=O)COC(=O)c1ccc([N+](=O)[O-])s1	-5	-11	.	12*	.	1	2
COC(=O)[C@H]1C[C@H](OC(=O)NCc2ccccc2F)[C@@]2(O)CN(S(=O)(=O)c3ccc(C)cc3)CC2[C@H]1C(=O)OC (stereo partly specified)	-2	-10	.	-4	.	0	.
COc1ccc(CCn2nc(C)c([N+](=O)[O-])c2C)cc1	-6	5	0	-3	-2	1	.
CN(C)C(CNC(=S)Nc1ccccc1Cl)c1cccnc1 (stereo unspecified)	-10	-4	0	7.9*	1	-1	-1
CC(/C=C\c1ccccc1)=C/C(=O)O	5	-4	-2	-7	-2	1	.
SMILES	PKA-R1A activ	PKA-R2B act	VIM-2 inhibitor	bovine MsrA act	IMP-1 inhibitor	MsrA inhibitor	MsrA act confirm
CCCC(=O)NC1=C(Cl)C(=O)c2ccccc2C1=O	5	-5	.	9.2*	.	1	1
OC(COc1ccc2ccccc2c1)Cn1ccnc1 (stereo unspecified)	7	-3	-3	8.1*	-2	-1	-2
O=C(O)CSc1nc(-c2ccccc2)nc2c1CCCC2	1	3	4	-3	0	0	.
N#CC(c1ccccc1O)N1N=C(c2ccccc2)CC1c1ccccc1 (stereo unspecified)	2	2	-2	-6	-1	3	.
Cn1ccc2c(-c3ccc(CO)cc3)cc3c(c21)C1CCC3C1 (stereo unspecified)	.	.	.	-4	.	0	.
Cc1ccc(/C=N/N(C)C2=NS(=O)(=O)c3ccccc32)cc1	-5	1	5	-2	-2	-1	.
CCCCn1nnnc1C(c1cc2ccccc2o1)N1CCCC1 (stereo unspecified)	.	.	.	11*	.	0	-1
O=C(Nc1ccc2c(c1)OCCO2)C(C1CC1)N1CCN(c2ccc(F)cc2)CC1 (stereo unspecified)	.	.	.	-2	.	-1	.
Cc1ccc2occ(/C=N/NC(N)=S)c(=O)c2c1	7	7	-4	-2	-2	0	.
COc1ccc(-c2cc(=O)oc(-c3cccc(C)c3)n2)cc1	1	3	0	12*	0	0	-3
CN(C)CCCNC(=O)C(=O)NCC1OCCN1S(=O)(=O)c1cc(F)ccc1F (stereo unspecified)	2	-2	0	-3	-4	0	.
N#CCOC(=O)c1cc(S(=O)(=O)N2CCCCC2)ccc1N1CCOCC1	-4	-3	.	12*	.	0	-3
COC(=O)c1cc(NC(=O)CN2C(=O)C(=O)N(C3CCCC3)C2=O)cc(C(=O)OC)c1	-5	-3	.	-1	.	2	.
CCCCn1c(C)cc(/C=C(\C#N)C(=O)O)c1C	-6	-7	-3	-8	-3	4	.
COC(=O)c1sccc1NC(=O)CN1CCN(c2ccc(F)cc2)CC1	-7	3	-5	9.1*	-2	0	3
OC(c1ccc(F)c(F)c1)c1ncc(-c2ccccc2F)[nH]1 (stereo unspecified)	.	.	.	-1	.	1	.
O=[N+]([O-])c1cccc(/C=N/Nc2nc(C(Cl)(Cl)Cl)nc3ccccc23)c1	1	-11	-4	-2	-4	0	.
Cc1cccc(C(=O)N2CCCC(N3CCN(c4cccc(Cl)c4)CC3)C2)n1 (stereo unspecified)	-5	8	-2	17*	-1	0	-3
O=C(NN=Cc1ccc(F)cc1)c1ccccc1NS(=O)(=O)c1cccs1	6	5	.	-5	.	1	.
